# Source: article PMC4235474 (Clinical Pharmacology : Advances and Applications, 2014)
# “And” between values parts separate entries of the source, which are not always exact repeats. Equal entries are not always repeated. Where two headings read alike, the source gives them in different places. Marks after values point to notes of the source that are not given here.
# Legend:
# [1] = Multiple-dose steady-state plasma pharmacokinetics; format: in vivo, healthy subjects (human); settings: for Coefficient of variation (intersubject variability) for exposure parameters (AUC0–24, Cmax, Cmin): apixaban 2.5 mg BID
# factor Xa = factor Xa (Bos taurus, UniProt P00743); test: Steady-state plasma anti-factor Xa activity; format: in vivo, healthy subjects (human); settings: for slope of concentration–AXA linear regression: AXA versus plasma concentration, P<0.0001 between drugs; for intercept in regression equation anti-FXa vs plasma concentration / slope in regression equation anti-FXa vs plasma concentration: Figure 4 regression equation; for AXA Tpeak median (min–max): time of peak anti-FXa activity, day 4 steady state; for AXA AUC(0–24) G mean (CV): 0 to 24 hours after morning dose, rivaroxaban 10 mg QD
# healthy subjects = test: Safety and tolerability; format: in vivo, human; settings: for deaths or serious AEs: during the study; for number of subjects reporting AEs: of 14 subjects; for tolerability: rivaroxaban 10 mg QD, apixaban 2.5 mg BID for 4 days
# Method in brief: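 Randomized open-label two-period crossover in healthy volunteers housed in a clinical unit. Each took two oral factor Xa inhibitors for 4 days: one at 2.5 mg twice daily, the other at 10 mg once daily. Physical exam, vital signs, 12-lead ECG and blood/urine labs were done at screening, before each period and at discharge. AEs were monitored throughout, MedDRA-coded, and graded for severity, onset, drug relationship and outcome.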
# [2] = cited from earlier work; for fluctuation in mean concentrations / mean terminal half-life: apixaban 2.5 mg BID, multiple ascending dose study
# [3] = cited from earlier work
# [4] = VTEp patients; cited from earlier work
# prothrombin time = settings: at a concentration of 1,000 ng/mL; cited from earlier work
# [5] = day 4 steady state, rivaroxaban 10 mg QD
# [6] = day 4 steady state, rivaroxaban 10 mg QD, apixaban 2.5 mg BID oral, N=14
# factor Xa, sequence (P00743 234-492 limits assumed): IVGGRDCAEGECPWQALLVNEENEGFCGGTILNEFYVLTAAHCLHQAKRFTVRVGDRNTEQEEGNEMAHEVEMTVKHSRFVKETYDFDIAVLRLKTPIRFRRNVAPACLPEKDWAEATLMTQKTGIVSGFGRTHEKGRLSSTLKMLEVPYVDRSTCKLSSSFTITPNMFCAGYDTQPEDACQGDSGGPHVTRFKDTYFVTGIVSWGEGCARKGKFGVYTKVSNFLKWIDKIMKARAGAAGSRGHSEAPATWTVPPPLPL
# factor Xa, sequence (P00743 41-180 partner limits assumed): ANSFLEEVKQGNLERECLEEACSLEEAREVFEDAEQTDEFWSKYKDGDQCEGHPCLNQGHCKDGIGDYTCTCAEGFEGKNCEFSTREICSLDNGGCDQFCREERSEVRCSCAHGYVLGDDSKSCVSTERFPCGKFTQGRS
compound,measurement,setting,value
"COc1ccc(-n2nc(C(N)=O)c3c2C(=O)N(c2ccc(N4CCCCC4=O)cc2)CC3)cc1 [Apixaban, apixaban]","T1/2 Mean (SD), terminal half-life","[1]; after last dose on day 4 (apixaban: evening dose; rivaroxaban: morning dose), N=14",8.65 (2.19) ^* h
same,"Coefficient of variation (intersubject variability) for exposure parameters (AUC0–24, Cmax, Cmin)",[1]; [5],20%–24%
same,Cmax G mean (%CV),[1]; [6],80.5 (23) ng/mL
same,Tmax,"[1]; human, plasma, oral",2 h
same,AUC(0-t),"[1]; human, plasma, oral, 2.5 mg",527 ng·h/mL
same,AXA AUC(0–12) G mean (CV),"factor Xa; 0 to 12 hours after morning dose, day 4, apixaban 2.5 mg BID, N=14",7.42 (21) IU · h/mL
same,slope of concentration–AXA linear regression,factor Xa,0.0134 IU/ng
same,intercept in regression equation anti-FXa vs plasma concentration,factor Xa,0.02753
same,slope in regression equation anti-FXa vs plasma concentration,factor Xa,0.01342
same,AXA T1/2 Mean (SD),"factor Xa; determined after evening dose on day 4, apixaban 2.5 mg BID",8.9 h and 8.91 (2.46) ^‡ h
same,AXA Tpeak median (min–max),factor Xa; N=14,2.00 (1.00–3.00) h
same,AXA Tpeak median (min–max),"factor Xa; N=14, listed as apixaban",2 h
same,deaths or serious AEs,healthy subjects,No deaths or serious AEs
same,number of subjects reporting AEs,healthy subjects,eight
same,tolerability,healthy subjects,well-tolerated
same,time to steady state,[2]; BID dosing,2 to 3 days
same,fluctuation in mean concentrations,[2]; Japanese subjects,~ 4.2
same,mean terminal half-life,[2]; Japanese subjects,9.7 h
same,fluctuation in mean concentrations,[2]; Western subjects,~ 3.0
same,mean terminal half-life,[2]; Western subjects,8.1 h
same,terminal half-life,[2],~ 12 hours
same,time to maximal plasma concentrations after administration,[2],~ 3 hours
same,accumulation,[2]; following BID dosing,< 2 fold
same,bioavailability,[2]; not significantly influenced by dose or meals,~ 50%
same,Protein binding,[3],~ 87%
"O=C(NC[C@H]1CN(c2ccc(N3CCOCC3=O)cc2)C(=O)O1)c1ccc(Cl)s1 [Rivaroxaban, rivaroxaban]","AUC0–24 at steady state, rivaroxaban higher than apixaban",[1]; daily AUC,~ 17%
same,"Cmax, rivaroxaban relative to apixaban (higher)",[1]; day 4,~ 2 fold
same,"Cmin, rivaroxaban lower than apixaban",[1]; day 4,~ 40%
same,"Coefficient of variation (intersubject variability) for exposure parameters (AUC0–24, Cmax, Cmin)",[1]; [5],29%–46%
same,Cmin G mean (%CV),[1]; [6],10.1 (39) ng/mL
same,"Cmax/Cmin ratio, rivaroxaban relative to apixaban","[1]; geometric mean ratio, 90% CI: 2.82–4.61",3.6 fold
same,AXA AUC(0–24) G mean (CV),"factor Xa; day 4, apixaban 2.5 mg BID, N=14",17.8 (29) IU · h/mL
same,AXA AUC(0–24) G mean (CV),"factor Xa; day 4, apixaban 2.5 mg BID, N=14, listed as rivaroxaban",17.8 IU · h/mL
same,slope of concentration–AXA linear regression,factor Xa,0.0172 IU/ng
same,intercept in regression equation anti-FXa vs plasma concentration,factor Xa,−0.03215
same,slope in regression equation anti-FXa vs plasma concentration,factor Xa,0.01719
same,"AXA AUC(0–24), rivaroxaban higher than apixaban",factor Xa; geometric mean,~ 34%
same,"AXA AUC(0–24), rivaroxaban relative to apixaban (higher)",factor Xa; steady state,~1.3 fold
same,"Peak AXA, rivaroxaban relative to apixaban (higher)",factor Xa; steady state,~ 2.5 fold
same,"trough AXA, rivaroxaban lower than apixaban",factor Xa; steady state,~ 30%
same,AXA Tpeak median (min–max),factor Xa; N=14,2.00 (1.00–3.00) h
same,AXA Tpeak median (min–max),"factor Xa; N=14, listed as rivaroxaban",2 h
same,number of AEs reported,"healthy subjects; after start of study medication, 14 subjects, all mild",Twelve
same,deaths or serious AEs,healthy subjects,No deaths or serious AEs
same,number of subjects reporting AEs,healthy subjects,seven
same,tolerability,healthy subjects,well-tolerated
same,terminal half-life,[2],~ 10 hours
same,time to maximal plasma concentrations after administration,[2],~ 3 hours
same,bioavailability,[2]; depending on dose and administration with a meal,66%–100%
same,accumulation,[2]; following QD administration,does not show appreciable accumulation
same,half-life,"[2]; rivaroxaban 5 mg QD, healthy subjects",8.4 h
same,Protein binding,[3],~ 93%
same,Cmax/Cmin ratio,[4],~ 7
same,effect in the prothrombin time assay,prothrombin time,greater effect than apixaban
